The values below come from ChEMBL document CHEMBL1926643, “Synthesis, anti-inflammatory activity and molecular docking studies of 2,5-diarylfuran amino acid derivatives” (Eur J Med Chem, 2012).

In data set [1] the target is T1, Prostaglandin G/H synthase 1 (Rattus norvegicus) (UniProt Q63921).
T1 sequence (whole entry): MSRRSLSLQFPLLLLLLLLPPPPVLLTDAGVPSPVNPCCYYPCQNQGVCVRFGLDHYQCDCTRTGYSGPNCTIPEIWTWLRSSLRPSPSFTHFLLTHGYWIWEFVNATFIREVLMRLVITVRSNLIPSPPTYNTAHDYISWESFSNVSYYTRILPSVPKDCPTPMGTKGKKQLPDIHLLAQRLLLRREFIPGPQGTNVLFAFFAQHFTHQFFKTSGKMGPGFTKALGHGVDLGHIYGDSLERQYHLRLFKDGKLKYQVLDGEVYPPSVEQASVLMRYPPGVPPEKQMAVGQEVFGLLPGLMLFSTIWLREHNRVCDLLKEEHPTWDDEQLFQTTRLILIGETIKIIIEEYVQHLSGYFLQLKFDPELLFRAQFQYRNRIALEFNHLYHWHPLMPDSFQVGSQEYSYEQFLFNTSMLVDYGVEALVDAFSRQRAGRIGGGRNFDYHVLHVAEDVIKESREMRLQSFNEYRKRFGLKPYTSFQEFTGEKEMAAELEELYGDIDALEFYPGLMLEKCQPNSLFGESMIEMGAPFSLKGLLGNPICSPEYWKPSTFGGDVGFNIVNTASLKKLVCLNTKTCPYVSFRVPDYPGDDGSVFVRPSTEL
In words: Inhibition of COX-1 in rat leukocytes assessed as reduction in PGE2 production from arachidonic acid at 10 nM preincubated for 10 mins by EIA. The format is cell-based.

Data set [2] deals with Neutrophil. Kind of data set: Antiinflammatory activity in Wistar rat neutrophils assessed as decrease in PGE2 level at 10 nM after 18 hrs by EIA. The format is functional, cell-based. Put shortly:
(§1)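 Neutrophils were taken from male Wistar rats 4 h after intraperitoneal oyster glycogen (1%, 10 mL). Cells were cultured in RPMI1640 with 10% FBS, with compound at 10 nM, with or without LPS, for 18 h. PGE₂ in the culture supernatant was quantified by EIA. Data are the mean ± s.e.m. of cells from four animals, compared against medium-only control cells.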

Data set [3] concerns Neutrophil. Kind of data set: Antiinflammatory activity in Wistar rat neutrophils assessed as decrease in LPS-induced PGE2 secretion at 10 nM after 18 hrs by EIA. The format is functional, cell-based. The method, boiled down: as §1
Data set [4] can be described thus: Cytotoxicity against LPS-stimulated Wistar rat neutrophils assessed as reduction in cell viability at 10 nM after 18 hrs by trypan blue staining method. Conditions: neutrophil, 0.01 µM. The format is cell-based. The method, boiled down: (§2)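 Neutrophils were elicited in male Wistar rats by intraperitoneal oyster glycogen (1%, 10 mL) and harvested after 4 h. Cells were exposed to compound at 1, 10, 100 or 1000 nM, with or without LPS, for 18 h in RPMI1640 with 10% FBS. Viability was scored by trypan blue staining against medium-only controls.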

Data set [5] in a line: Cytotoxicity against Wistar rat neutrophils assessed as reduction in cell viability at 10 nM after 18 hrs by trypan blue staining method. The format is cell-based. Conditions: neutrophil, 0.01 µM. The method, boiled down:
as §2

Each structure is given as a SMILES string. Activity calls are given as the source filed them. The calls are words filed in the database; no cut-off is given here.

Consider `COc1ccc(-c2ccc(-c3cccc(NC(=O)CNC(=O)OC(C)(C)C)c3)o2)cc1`, for which the inhibition result in data set [1] is “inactive”.

Regarding `COc1ccc(-c2ccc(-c3cccc(NC(=O)[C@H](COC(=O)c4ccccc4)NC(=O)OC(C)(C)C)c3)o2)cc1`, the inhibition result in data set [1] is “inactive”.

As for `Cc1ccc(-c2cc(C(F)(F)F)nn2-c2ccc(S(N)(=O)=O)cc2)cc1`, the outcome in the data set on Neutrophil [2] was inactive. Moreover, the outcome in the data set on Neutrophil [3] was Active.

`COc1ccc(-c2ccc(-c3cccc(NC(=O)[C@H](CCCNC(=N)NS(=O)(=O)c4ccc(C)cc4)NC(=O)OC(C)(C)C)c3)o2)cc1`: the inhibition result in data set [1] was “inactive”.

`COc1ccc(-c2ccc(-c3cccc(NC(=O)[C@H](CC(C)C)NC(=O)OC(C)(C)C)c3)o2)cc1`: the inhibition entry in data set [1] is “inactive”.

Consider `COc1ccc(-c2ccc(-c3cccc(NC(=O)[C@H](C)NC(=O)OC(C)(C)C)c3)o2)cc1`, for which the inhibition result in data set [1] is “inactive”.

With `COc1ccc(-c2ccc(-c3cccc(NC(=O)[C@H](CSCc4ccccc4)NC(=O)OCc4ccccc4)c3)o2)cc1`, the result in the data set with Neutrophil [2] and in the data set with Neutrophil [3] was inactive. The Activity entry in data set [4] and in data set [5] was “Non-toxic” each time. For the same compound, the inhibition result in data set [1] is “inactive”.

As for `COc1ccc(-c2ccc(-c3cccc(NC(=O)[C@@H]4CCCN4C(=O)OC(C)(C)C)c3)o2)cc1`, the outcome in the data set on Neutrophil [2] was inactive. The Activity entry in data set [4] and in data set [5] was “Non-toxic” each time. Moreover, in the data set with Neutrophil [3], the result was Active. In addition, the inhibition result in data set [1] is “inactive”.

Regarding `COc1ccc(-c2ccc(-c3cccc(NC(=O)[C@H](CCC(=O)OC(C)(C)C)NC(=O)OCC4c5ccccc5-c5ccccc54)c3)o2)cc1`, the inhibition result in data set [1] is “inactive”.

`COc1ccc(-c2ccc(-c3cccc(NC(=O)[C@H](Cc4ccccc4)NC(=O)OC(C)(C)C)c3)o2)cc1`: the outcome in the data set with Neutrophil [2] and in the data set on Neutrophil [3] was inactive. Also, the Activity result in data set [4] and in data set [5] was “Non-toxic” in each case. For the same compound, the inhibition entry in data set [1] was “inactive”.

Take `COc1ccc(-c2ccc(-c3cccc(NC(=O)[C@H](CCSC)NC(=O)OC(C)(C)C)c3)o2)cc1`: in data set [1], the inhibition entry is “inactive”.

Turning to `COc1ccc(-c2ccc(-c3cccc(NC(=O)[C@@H](NC(=O)OC(C)(C)C)C(C)C)c3)o2)cc1`, the result with Neutrophil [2] and in the data set on Neutrophil [3] was inactive. The Activity result in data set [4] and in data set [5] was “Non-toxic” throughout. The inhibition entry in data set [1] is “inactive”.
